Laboratory results reported in ChEMBL document CHEMBL4342478, “Discovery of Potent N-Ethylurea Pyrazole Derivatives as Dual Inhibitors of Trypanosoma brucei and Trypanosoma cruzi” (ACS Med Chem Lett, 2020).
The source made the active and inactive calls. No cut-off for these calls is given here.

What was measured:
[1] = Toxicity in BALB/c mouse infected with Trypanosoma cruzi Brazil trypomastigotes expressing firefly luciferase assessed as lethargy at 50 mg/kg, po via gavage twice daily at 30 mins after administration with 50 mg/kg, ip CYP inhibitor, 1-aminobenzotriazole twice daily; type: organism-based; conditions: in vivo, 0.5 h
Procedure, shortened: (§1)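 Acutely infected BALB/c mice carried luciferase-expressing T. cruzi Brazil strain. Mice received oral gavage twice daily of 50 mg/kg test article in PBS with 2% methylcellulose and 0.5% Tween 80. Each dose followed ip 1-aminobenzotriazole 50 mg/kg by 30 min.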

Trypanosoma cruzi [2] = test: Antitrypanosomal activity against Trypanosoma cruzi infected in rat H9C2 cells by DRAQ5 DNA dye based imaging analysis; type: functional, organism-based
Procedure, shortened: (§2)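 IC50 values are the mean of two independent experiments. The T. b. brucei assay uses free parasites. The T. cruzi assay uses intracellular parasites in H9c2 host cells.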

[3] = Toxicity in BALB/c mouse infected with Trypanosoma cruzi Brazil trypomastigotes expressing firefly luciferase assessed as body weight loss at 50 mg/kg, po via gavage twice daily at 30 mins after administration with 50 mg/kg, ip CYP inhibitor, 1-aminobenzotriazole twice daily; type: organism-based; conditions: in vivo, 0.5 h; procedure, shortened: as §1
[4] = Selectivity index, ratio of IC50 for human HEK293 cells incubated for 69 hrs by resazurin dye based fluorescence analysis to IC50 for antitrypanosomal activity against Trypanosoma brucei brucei BS427; type: toxicity; conditions: read-out: Ratio IC50
Trypanosoma cruzi [5] = test: Trypanosomacidal activity against Trypanosoma cruzi strain Y trypomastigotes assessed as reduction in number of infected cells at 0.078 uM measured for 24 to 96 hrs by Hoechst 33342 staining based fluorescence imaging assay relative to benznidazole; type: functional
Procedure, shortened: (§3)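 Time-to-kill assay against intracellular T. cruzi, with test article at 0.312 or 0.078 μM. Controls were benznidazole 20 μM, posaconazole 0.04 μM and DMSO. The number of infected host cells was tracked over time after drug addition.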

Plasmodium falciparum = test: Antiplasmodial activity against erythrocytic stage of Plasmodium falciparum after 48 hrs by [3H]-hypoxanthine incorporation assay; type: functional, organism-based
[6] = Selectivity index, ratio of cytotoxicity against rat H9C2 cells to IC50 for antitrypanosomal activity against Trypanosoma cruzi infected in rat H9C2 cells; type: toxicity, cell-based; conditions: read-out: Selectivity Index
[7] = Half life in human liver microsomes; type: ADME, Microsome
[8] = tested on: Trypanosoma brucei rhodesiense; test: Antitrypanosomal activity against blood stream form of Trypanosoma brucei rhodesiense STIB900 after 72 hrs by Alamar blue based fluorometric assay; type: functional, organism-based
[9] = Metabolic stability in human liver microsomes; type: ADME, Microsome
Trypanosoma cruzi [10] = test: Antitrypanosomal activity against Trypanosoma cruzi Tulahuen C2C4 trypomastigotes infected in rat L6 cells after 96 hrs by photometric analysis; type: functional, organism-based
[11] = Metabolic stability in mouse liver microsomes; type: ADME, Microsome
[12] = tested on: Trypanosoma brucei brucei; test: Antitrypanosomal activity against Trypanosoma brucei brucei BS427 after 48 hrs by resazurin dye based fluorescence assay; type: functional, organism-based; conditions: Trypanosoma brucei, BS427, 48 h; read-out: IC50; procedure, shortened: as §2
Leishmania donovani = test: AntiLeishmanial activity against amastigote form of Leishmania donovani MHOM/ET/67/L82 after 72 hrs by Alamar blue dye based fluorometric analysis; type: functional, organism-based
[13] = Kinetic solubility of compound at pH 2 to 6.5 by nephelometry; type: physicochemical; conditions: buffer, read-out: Kinetic_solubility
Trypanosoma cruzi [14] = test: Trypanosomacidal activity against Trypanosoma cruzi strain Y trypomastigotes assessed as reduction in number of infected cells at 0.078 uM measured within first 24 hrs by Hoechst 33342 staining based fluorescence imaging assay; type: functional, organism-based; procedure, shortened: as §3
Trypanosoma cruzi [15] = test: Antitrypanosomal activity against Trypanosoma cruzi Brazil trypomastigotes expressing firefly luciferase infected in BALB/c mouse assessed as reduction in parasitemia at 50 mg/kg, po via gavage twice daily at 30 mins after administration with 50 mg/kg, ip CYP inhibitor, 1-aminobenzotriazole twice daily and measured after 6 days by bioluminescence assay; type: functional, organism-based
Procedure, shortened: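 BALB/c mice were infected with trypomastigotes of a transgenic T. cruzi Brazil strain expressing firefly luciferase. Treatment was by oral gavage twice daily: vehicle (PBS with 2% methylcellulose and 0.5% Tween 80), or 50 mg/kg test article given 30 min after ip 1-aminobenzotriazole 50 mg/kg. Benznidazole 30 mg/kg was given by oral gavage once daily. Parasite load was measured by bioluminescence imaging at treatment day 0 (3 days post infection) and day 6.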

Trypanosoma cruzi [16] = test: Trypanosomacidal activity against Trypanosoma cruzi strain Y trypomastigotes assessed as reduction in number of infected cells at 0.312 uM measured within first 24 hrs by Hoechst 33342 staining based fluorescence imaging assay; type: functional, organism-based; procedure, shortened: as §3
Trypanosoma cruzi [17] = test: Trypanosomacidal activity against Trypanosoma cruzi strain Y trypomastigotes assessed as reduction in number of infected cells at 0.312 uM measured for 24 to 96 hrs by Hoechst 33342 staining based fluorescence imaging assay relative to benznidazole; type: functional; procedure, shortened: as §3

| SMILES | Activity [1] | IC50 (Trypanosoma cruzi [2]) | Activity [3] | selectivity ratio at 69 h [4] | fold change (FC) (Trypanosoma cruzi [5]) | Activity (Plasmodium falciparum) | selectivity ratio [6] | half-life [7] | Activity [8] | Stability [9] | Activity (Trypanosoma cruzi [10]) | Stability [11] | IC50 [12] | Activity (Leishmania donovani) | solubility kinetic [13] | Activity (Trypanosoma cruzi [14]) | Activity (Trypanosoma cruzi [15]) | Activity (Trypanosoma cruzi [16]) | fold change (FC) (Trypanosoma cruzi [17]) |
| --- | --- | --- | --- | --- | --- | --- | --- | --- | --- | --- | --- | --- | --- | --- | --- | --- | --- | --- | --- |
| O=C(NCCn1ccc(-c2ccc(F)c(F)c2)n1)N1CC[C@H](F)C1 | Toxic | 16 nM | Toxic | 8650 | 36 | Active | 588 to 3160 | 23 min | Active | Stable | Active | Stable | 9 nM | Active | > 20 µg/mL | Active | Active |  |  |
| O=C(NCCn1ccc(-c2ccccc2)n1)N1CCCCC1 |  | 250 nM |  | 1350 |  | Active | 32 |  | Active |  | Active |  | 60 nM | Active | > 20 µg/mL |  |  | Active | 36 |
